# Measurements collected from several papers.
# Lines come from different studies, so protocols differ.
# Observed: cell growth or viability
SMILES,cell line,test,conditions,IC50 [µM]
COc1c(C)cnc(Cn2cnc3c(Cl)nc(N)nc32)c1C,MB002,,7 days,0.0974
CNC(=S)NN=C(C)c1c(O)c2ccccc2oc1=O,human Skin fibroblast,MTT,48 h,> 100
Cn1ncnc1[C@H]1c2n[nH]c(=O)c3cc(F)cc(c23)N[C@@H]1c1ccc(F)cc1,MB002,,7 days,0.00373
CC(=O)c1sc(=NN=C(C)c2c(O)c3ccccc3oc2=O)[nH]c1C,human Skin fibroblast,MTT,48 h,> 100
CC(C)c1cc(-c2n[nH]c(=O)n2-c2ccc3c(ccn3C)c2)c(O)cc1O,B16-F10,imaging,24 h,0.321
O=C(N/N=C/c1c(O)ccc2ccccc12)c1cc(-c2ccc3ccccc3c2)n[nH]1,WM278,MTS,48 h,8
O=c1[nH]cc(S(=O)(=O)Nc2cccc(-c3nnc(-c4cccc(Cl)c4)o3)c2)c(=O)[nH]1,SK-MES-1,MTT,24 h,13.9
CON(C)C(=O)N1N=C(c2cc(F)ccc2F)S[C@@]1(CCCN)c1ccccc1,MB002,,7 days,0.000967
CCn1c(C)c(N=Nc2ccc(C)cc2)sc1=NN=C(C)c1c(O)c2ccccc2oc1=O,human Skin fibroblast,MTT,48 h,> 100
O=C(Nc1nnc(-c2cc3ccccc3[nH]2)s1)c1cc2c([nH]c3ccccc32)c(-c2ccccc2)n1,BT-474,MTT,72 h,5.68
C[C@]1(c2nc3c(C(N)=O)cccc3[nH]2)CCCN1,HD-MB03,,7 days,> 10
Cc1ccc2[nH]c(=O)c3cc(C(=O)NCCCN(C)Cc4ccccc4)sc3c2c1,CFPAC-1,MTT,24 h,16.8
CN1CCN(CCOc2cc(OC3CCOCC3)c3c(Nc4c(Cl)ccc5c4OCO5)ncnc3c2)CC1,HD-MB03,,7 days,> 10
CC(=O)c1sc(=NN=C(C)c2c(O)c3ccccc3oc2=O)n(C)c1C,human Skin fibroblast,MTT,48 h,> 100
CC(C)C[C@H](NC(=O)[C@H](Cc1ccccc1)NC(=O)c1cnccn1)B(O)O,SK-ES1,ATP luminescence,,0.0087
CC(=NN=C1SC(C)C(=O)N1C)c1c(O)c2ccccc2oc1=O (stereo not shown),human Skin fibroblast,MTT,48 h,> 100
O=C(Nc1nnc(-c2cc3ccccc3[nH]2)s1)c1cc2c([nH]c3ccccc32)c(-c2ccc(Cl)cc2)n1,BT-474,MTT,72 h,8.68
O=C(Nc1ccccc1CO)c1c[nH]c2ccc(Cl)cc12,SK-N-BE,MTT,,17
Oc1ccc(Nc2nc(-c3ccc(Cl)cc3)cs2)cc1,WM278,MTS,72 h,23.6
O=C(NC[C@H](O)CO)c1ccncc1Nc1ccc(I)cc1F,MB002,,7 days,> 10
Cc1cc(-c2nc(C(=O)Nc3cc4oc(N5CCOCC5)nc4nc3N3CC[C@@H](O)C3)co2)ccn1,B16-F10,,5 days,0.55
COc1cc(OC)c(/C=C/S(=O)(=O)Nc2ccc(OC)c(N)c2)c(OC)c1,MES-SA,trypan blue,96 h,0.004
COc1cccc2c1C(=O)c1c(O)c3c(c(O)c1C2=O)C[C@@](O)(C(=O)CO)C[C@@H]3O[C@H]1C[C@H](N)[C@H](O)[C@H](C)O1,BT-474,MTT,72 h,1.82
COc1cc(Nc2nccc(-c3cnn4nc(OC)ccc34)n2)cc(C(F)(F)F)c1,T84,ATP luminescence,,1.3
CC[C@]1(O)C[C@@H]2CN(CCc3c([nH]c4ccccc34)[C@@](C(=O)OC)(c3cc4c(cc3OC)N(C)[C@H]3[C@@](O)(C(=O)OC)[C@H](OC(C)=O)[C@]5(CC)C=CCN6CC[C@]43[C@@H]65)C2)C1,KB 3-1,MTT,,0.0526
Cc1nc(Nc2ncc(C(=O)Nc3c(C)cccc3Cl)s2)cc(N2CCN(CCO)CC2)n1,MB002,,7 days,2.65
CCn1c(-c2nnc(NC(=O)c3cc4c([nH]c5ccccc54)c(-c4cc(OC)c(OC)c(OC)c4)n3)s2)cc2ccccc21,BT-474,MTT,72 h,19.5
CCN1C(=O)C(C)SC1=NN=C(C)c1c(O)c2ccccc2oc1=O (stereo not shown),human Skin fibroblast,MTT,48 h,> 100
COc1cccc2c1C(=O)c1c(O)c3c(c(O)c1C2=O)C[C@@](O)(C(=O)CO)C[C@@H]3O[C@H]1C[C@H](N)[C@H](O)[C@H](C)O1,MB002,,7 days,0.0645
CC(=NN=c1scc(C)n1C)c1c(O)c2ccccc2oc1=O,human Skin fibroblast,MTT,48 h,> 100
CC1(C)[C@@H](O)CC[C@]2(C)[C@H]3C(=O)C=C4[C@@H]5C[C@@](C)(C(=O)O)CC[C@]5(C)CC[C@@]4(C)[C@]3(C)CC[C@@H]12,human Skin fibroblast,MTT,48 h,48.2
